Our source for the Km values is ChEMBL document CHEMBL1141219, “Chemoenzymatic synthesis of a series of 4-substituted glutamate analogues and pharmacological characterization at human glutamate transporters subtypes 1-3” (J Med Chem, 2005).

Substrate in data set [1]: C[C@H](C[C@H](N)C(=O)O)C(=O)O
Kind of data set: (§1) Binding affinity to human EAAT1 expressed in HEK293 cells in FMP (FLPR) assay. In kind it is functional, cell-based. The essentials:
(§2)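 HEK293 cells stably expressing the human transporter, seeded on poly-D-lysine plates in DMEM with 10% dialyzed FBS and G-418 for 16–24 h. Cells washed in Krebs buffer (pH 7.4), then loaded with FMP dye for 30 min at 37 °C. Read at room temperature, excitation 530 nm and emission 560 nm, for up to 1 min after substrate addition. Non-substrate inhibitors were preincubated and tested against 30 μM Glu. Seven-concentration curves from maximal responses, duplicate, at least three times.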

Substrate in data set [2]: N[C@@H](CCC(=O)O)C(=O)O
Described as §1. It is filed as functional, cell-based. Summed up: as §2

Substrate in data set [3]: N[C@@H](C[C@H](O)C(=O)O)C(=O)O
The data set is described as §1. It is filed as functional, cell-based. Summed up: as §2

Substrate in data set [4]: N[C@@H](C[C@@H](O)C(=O)O)C(=O)O
The description is as §1. It is filed as functional, cell-based. The essentials: as §2

Substrate in data set [5]: N[C@@H](CCC(=O)O)C(=O)O
The data set is described as follows: (§3) Binding affinity to human EAAT3 expressed in HEK293 cells in FMP (FLPR) assay. It is filed as functional, cell-based. Summed up:
as §2

Substrate in data set [6]: N[C@@H](C[C@H](O)C(=O)O)C(=O)O
The description is as §3. It is filed as functional, cell-based. The essentials:
as §2

The target of data set [7] is Excitatory amino acid transporter 3 (Homo sapiens) (UniProt P43005). Kind of data set: Binding affinity to human EAAT3 expressed in HEK293 cells in FMP (FLPR) assay.

B1: Excitatory amino acid transporter 1 (Homo sapiens), P43003 (protein)
chain: MTKSNGEEPKMGGRMERFQQGVRKRTLLAKKKVQNITKEDVKSYLFRNAFVLLTVTAVIVGTILGFTLRPYRMSYREVKYFSFPGELLMRMLQMLVLPLIISSLVTGMAALDSKASGKMGMRAVVYYMTTTIIAVVIGIIIVIIIHPGKGTKENMHREGKIVRVTAADAFLDLIRNMFPPNLVEACFKQFKTNYEKRSFKVPIQANETLVGAVINNVSEAMETLTRITEELVPVPGSVNGVNALGLVVFSMCFGFVIGNMKEQGQALREFFDSLNEAIMRLVAVIMWYAPVGILFLIAGKIVEMEDMGVIGGQLAMYTVTVIVGLLIHAVIVLPLLYFLVTRKNPWVFIGGLLQALITALGTSSSSATLPITFKCLEENNGVDKRVTRFVLPVGATINMDGTALYEALAAIFIAQVNNFELNFGQIITISITATAASIGAAGIPQAGLVTMVIVLTSVGLPTDDITLIIAVDWFLDRLRTTTNVLGDSLGAGIVEHLSRHELKNRDVEMGNSVIEENEMKKPYQLIAQDNETEKPIDSETKM
The term Km denotes the concentration of substrate that gives half-maximal velocity. Regarding B1, the Km in data set [1] was found to be 13 µM; in data set [2], 9.2 µM; in data set [3], 140 µM; in data set [4], 1000 µM.

B2: Excitatory amino acid transporter 3 (Homo sapiens), P43005 (protein)
chain: MGKPARKGCEWKRFLKNNWVLLSTVAAVVLGITTGVLVREHSNLSTLEKFYFAFPGEILMRMLKLIILPLIISSMITGVAALDSNVSGKIGLRAVVYYFCTTLIAVILGIVLVVSIKPGVTQKVGEIARTGSTPEVSTVDAMLDLIRNMFPENLVQACFQQYKTKREEVKPPSDPEMNMTEESFTAVMTTAISKNKTKEYKIVGMYSDGINVLGLIVFCLVFGLVIGKMGEKGQILVDFFNALSDATMKIVQIIMCYMPLGILFLIAGKIIEVEDWEIFRKLGLYMATVLTGLAIHSIVILPLIYFIVVRKNPFRFAMGMAQALLTALMISSSSATLPVTFRCAEENNQVDKRITRFVLPVGATINMDGTALYEAVAAVFIAQLNDLDLGIGQIITISITATSASIGAAGVPQAGLVTMVIVLSAVGLPAEDVTLIIAVDWLLDRFRTMVNVLGDAFGTGIVEKLSKKELEQMDVSSEVNIVNPFALESTILDNEDSDTKKSYVNGGFAVDKSDTISFTQTSQF
Consider B2, for which the Km in data set [5] was 25 µM; in data set [6] it was 81 µM; in data set [7] it was 1000 µM.
